From ChEMBL document CHEMBL4732244, “A new class of α-ketoamide derivatives with potent anticancer and anti-SARS-CoV-2 activities” (Eur J Med Chem, 2021) come the findings set out here.

For one data set, the system named is Ramos. The experiment in a line: Anticancer activity against human Ramos cells assessed as cell viability measured after 72 hrs by MTT assay. Type of data set: functional, cell-based. A digest of the protocol: (§1)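 MTS growth assay after 72 h compound exposure. RPMI8226 (1×10^4/well), THP-1 and Ramos (5×10^4/well) were cultured in RPMI 1640 with 10% FBS. MGC-803, HeLa and SW480 (5×10^3/well) were cultured in DMEM with 10% FBS. All at 37 °C, 5% CO2. MTS was added for 3 h at 37 °C and OD read at 490 nm. IC50 from 7 concentrations; triplicate wells, three independent experiments.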

Another data set concerns RPMI-8226. The experiment in a line: Anticancer activity against human RPMI8226 cells assessed as cell viability measured after 72 hrs by MTT assay. The format is functional, cell-based. The note with it: RPMI-8226, 72 h. The method in brief: as §1
Another data set relates to SW480. The experiment in a line: Anticancer activity against human SW480 cells assessed as cell viability measured after 72 hrs by MTT assay. The format is functional, cell-based. The note with it: SW480, 72 h. A digest of the protocol: as §1
In general terms: Tetrazolium dyes change colour on reduction, which living cells bring about.

The subject of another data set is HeLa. The experiment in a line: Anticancer activity against human HeLa cells assessed as cell viability measured after 72 hrs by MTT assay. Type of data set: functional, cell-based. A digest of the protocol:
as §1

Another data set has as its system THP-1. Description: Anticancer activity against human THP-1 cells assessed as cell viability measured after 72 hrs by MTT assay. The format is functional, cell-based. The note with it: THP-1, 72 h. The method in brief: as §1
In a further data set the test system is MGC-803. The experiment in a line: Anticancer activity against human MGC-803 cells assessed as cell viability measured after 72 hrs by MTT assay. Type of data set: functional, cell-based. The following applies: MGC-803, 72 h. The method in brief:
as §1

The nature of data set [1]: Cytotoxicity in African green monkey Vero E6 cells assessed as reduction in cell viability after 48 hrs by Celltiter Glo luminescent assay. Type of data set: cell-based. The note with it: chlorocebus aethiops, vero e6, 48 h. A digest of the protocol: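 CellTiter-Glo viability: Vero E6 cells at 2 × 10^4 cells/well were exposed to serially diluted compound for 48 h. Luminescence was read 10 min after substrate addition. CC50 was derived by curve fitting.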
For orientation: ATP-based viability assays read luminescence as a measure of living cells.

For the next data set, the system named is SARS-CoV-2. The experiment in a line: Antiviral activity against SARS coronavirus 2 infected in Vero E6 cells assessed as plague reduction measured after 1 hr. The following applies: Severe acute respiratory syndrome coronavirus 2, Vero C1008, 1 h. Type of data set: functional, organism-based.

For orientation: IC50 means the concentration needed to halve the response being measured. Consider `COc1ccc(C[C@H](NC(=O)[C@H](C)NC(=O)c2ccc(-c3ccc(C(C)=O)cc3)o2)C(=O)N[C@@H](CC(C)C)C(=O)C(=O)Nc2ccccc2)cc1`, for which the IC50 in the data set on Ramos stood at 428 nM; in the data set with RPMI-8226, 475 nM; with SW480 it was 2000 nM; in the data set on HeLa, 3200 nM; in the data set on THP-1 it was 475 nM; in the data set with MGC-803 it was 1160 nM.

As to `CC(=O)c1cccc(NC(=O)C(=O)[C@H](CC(C)C)NC(=O)[C@H](Cc2c[nH]c3ccccc23)NC(=O)[C@H](CC(C)C)NC(=O)OCc2ccccc2)c1`, the IC50 with Ramos turned out to be 38.4 nM; in the data set with RPMI-8226, 91 nM; with SW480, 94.2 nM; in the data set on THP-1 it was 78.1 nM; in the data set with MGC-803 it was 88.8 nM.

Turning to `CCc1cccc(NC(=O)C(=O)[C@H](CC(C)C)NC(=O)[C@H](CC(C)C)NC(=O)[C@H](CC(C)C)NC(=O)OCc2ccccc2)c1`, the IC50 with Ramos amounted to 45.7 nM; in the data set on RPMI-8226, 40.4 nM; with SW480 it was 82.9 nM; in the data set with HeLa, 212 nM; in the data set with THP-1, 71.1 nM; in the data set with MGC-803 it was 78.5 nM.

`COc1ccc(C[C@H](NC(=O)[C@H](C)NC(=O)c2ccc(-c3ccccc3)cc2)C(=O)N[C@@H](CC(C)C)C(=O)C(=O)Nc2ccccc2)cc1`: the IC50 was found to be 464 nM in the data set with Ramos; 455 nM in the data set on RPMI-8226; 2440 nM in the data set with SW480; 8700 nM with HeLa; 568 nM with THP-1; 2020 nM in the data set on MGC-803.

As usually defined, the EC50 is the concentration needed to bring the measured effect to its halfway point. As for `COc1ccc(C[C@H](NC(=O)[C@H](C)NC(=O)CN2CCOCC2)C(=O)N[C@@H](Cc2ccccc2)C(=O)C(=O)Nc2ccccc2)cc1`, the Activity entry in data set [1] is given as “Non-Toxic”. In addition, in the data set with SARS-CoV-2, the EC50 is 1280 nM.

In the case of `COc1cc(NC(=O)C(=O)[C@H](CC(C)C)NC(=O)[C@H](CC(C)C)NC(=O)[C@H](CC(C)C)NC(=O)OCc2ccccc2)cc(OC)c1`, the IC50 in the data set on Ramos turned out to be 26.9 nM; in the data set on RPMI-8226, 37.6 nM; in the data set on SW480 it was 72.5 nM; with HeLa it was 120 nM; in the data set on THP-1, 70.7 nM; in the data set with MGC-803, 68.5 nM.

Turning to `CC(C)C[C@H](NC(=O)OCc1ccccc1)C(=O)N[C@@H](CC(C)C)C(=O)N[C@@H](CC(C)C)C(=O)C(=O)Nc1ccccc1`, the IC50 in the data set on Ramos worked out at 53.6 nM; in the data set on RPMI-8226 it was 67.8 nM; in the data set on SW480 it was 106 nM; with HeLa it was 288 nM; in the data set on THP-1 it was 88.1 nM; in the data set with MGC-803, 119 nM.
